For series [1] the following is noted: preclinical model; cited from earlier work.
The next series relates to RCAS-PDGF glioblastoma. The series is described as follows: Ex vivo NIRF imaging of sliced brains. In kind it is in vivo, mouse. To be noted: RCAS-PDGF model, brain slices 48 hours after probe injection, mean±SEM. The method, boiled down: (§1)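 Test probe (1 nmol) injected via tail vein; controls were 1 nmol nonspecific RAD-peptide dye conjugate and a blocking mix (1 nmol probe plus 20 nmol unlabeled cRGD). Mice were killed at 48 h; whole brains were sliced coronally and imaged on Odyssey (800 nm channel, sensitivity 5, 21 μm resolution). Signal was background-subtracted and area-weighted, tumor vs corresponding normal brain; tumor confirmed by H&E.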

The test system of another series is U-87 MG glioblastoma. Nature of the series: Ex vivo NIRF imaging of sliced brains. In kind it is in vivo, mouse. Conditions: U-87 MG model, brain slices 48 hours after probe injection, mean±SEM. The procedure, abridged: as §1
Another series deals with TS543 glioblastoma. Nature of the series: Ex vivo NIRF imaging of sliced brains. In kind it is in vivo, mouse. To be noted: TS543 model, brain slices 48 hours after probe injection, mean±SEM. The method, boiled down:
as §1

As for `CC1(C)C(=CC=C2CCCC(C=CC3=[N+](CCCCCC(=O)[O-])c4ccc(S(=O)(=O)[O-])cc4C3(C)C)=C2Oc2ccc(S(=O)(=O)[O-])cc2)N(CCCCS(=O)(=O)[O-])c2ccc(S(=O)(=O)[O-])cc21.[Na+].[Na+].[Na+].[Na+]` [IRDye 800CW], in series [1], the Toxicity entry is recorded as “good results”.
For “IRDye 800CW-conjugated cyclic Arg-Ala-Asp-D-Phe-Lys (head to tail) [IRDye 800CW-RAD, IRDye 800CW-conjugated cyclic Arg-Ala-Asp-D-Phe-Lys peptide]”, the “T/N ratio ex vivo (area-normalized fluorescence-800, tumor vs normal brain)” value turned out to be 11.6±1.1 in the series on RCAS-PDGF glioblastoma, 10.5±1.0 in the series with U-87 MG glioblastoma and 11.6±1.0 in the series with TS543 glioblastoma.

The record behind these values is paper PMC3733255 (Clinical cancer research : an official journal of the …, 2012).
